Molecules are shown by their SMILES. In brackets after ≈: the same amount, converted by molar mass.

Common to all, as to assay type: functional
In assay [1] the test system is Haemophilus influenzae. The assay is described as follows: Antibacterial activity against Haemophilus influenzae by agar microdilution method. The gist of the method: (§1)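 Strains from an in-house culture collection (Pliva Research Institute). MIC determined by agar microdilution following NCCLS standards and reported in μg/mL. Erythromycin-susceptible strains are listed as Ery-S; the panel also includes inducibly resistant (iMLS), constitutively resistant (MLSB) and efflux-resistant (M) strains.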

Assay [2] has as its system Streptococcus pyogenes. Put plainly: Antibacterial activity against erythromycin-susceptible Streptococcus pyogenes by agar microdilution method. Summed up:
as §1

The subject of assay [3] is Streptococcus pyogenes. The assay is described as follows: Antibacterial activity against macrolide lincosamide- streptogramin B inducibly-resistant Streptococcus pyogenes by agar microdilution method. The gist of the method:
(§2)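 Agar microdilution MIC following NCCLS standards; strains taken from the Pliva Research Institute culture collection. Panel grouped by phenotype: erythromycin-susceptible, inducibly MLS-resistant (iMLS), constitutively MLSB-resistant and efflux-resistant (M). Azithromycin, telithromycin and cethromycin tested alongside as references. MIC reported in μg/mL.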

Assay [4] has as its system Staphylococcus aureus. The assay is described as follows: Antibacterial activity against macrolide lincosamide- streptogramin B-resistant Staphylococcus aureus by agar microdilution method. The gist of the method:
as §2

Assay [5] relates to Staphylococcus aureus. The assay is described as follows: Antibacterial activity against macrolide lincosamide- streptogramin B inducibly-resistant Staphylococcus aureus by agar microdilution method. The gist of the method: as §2
The subject of assay [6] is Streptococcus pneumoniae. Put plainly: Antibacterial activity against macrolide lincosamide- streptogramin B inducibly-resistant Streptococcus pneumoniae by agar microdilution method. The gist of the method:
as §2

For assay [7], the system named is Staphylococcus aureus. The assay is described as follows: Antibacterial activity against erythromycin-susceptible Staphylococcus aureus by agar microdilution method. The gist of the method:
as §1

The subject of assay [8] is Streptococcus pneumoniae. Put plainly: Antibacterial activity against efflux-resistant Streptococcus pneumoniae by agar microdilution method. Summed up: as §2
In assay [9] the test system is Streptococcus pneumoniae. Put plainly: Antibacterial activity against erythromycin-susceptible Streptococcus pneumoniae by agar microdilution method. The gist of the method:
as §1

For assay [10], the system named is Streptococcus pyogenes. The assay is described as follows: Antibacterial activity against efflux-resistant Streptococcus pyogenes by agar microdilution method. Summed up: as §2

Take `CC[C@H]1OC(=O)[C@H](C)C(=O)[C@H](C)[C@@H](O[C@@H]2O[C@H](C)C[C@H](N(C)C)[C@H]2O)[C@](C)(OC)C[C@@H](C)C(=O)[C@H](C)[C@H]2C(N)C(=O)O[C@@]21C` (stereo not given in full): the MIC in assay [1] was above 64 µg/mL; in assay [2], 2 µg/mL (≈ 3.19 µM); in [3], above 64 µg/mL; in assay [4], above 64 µg/mL; in assay [5], 32 µg/mL (≈ 51.1 µM); in assay [6], above 64 µg/mL. In addition, the MIC in assay [7] is 1 µg/mL (≈ 1.6 µM); in assay [8], 8 µg/mL (≈ 12.8 µM); in assay [9], at most 0.125 µg/mL; in [10], 8 µg/mL (≈ 12.8 µM).
As for `CC[C@H]1OC(=O)[C@H](C)C(=O)[C@H](C)[C@@H](O[C@@H]2O[C@H](C)C[C@H](N(C)C)[C@H]2O)[C@](C)(OC)C[C@@H](C)C(=O)[C@H](C)[C@H]2C(NC(=O)CCc3ccccc3)C(=O)O[C@@]21C` (stereo not given in full), the MIC is 16 µg/mL (≈ 21.1 µM) in [1]; 0.5 µg/mL (≈ 0.659 µM) in assay [2]; 16 µg/mL (≈ 21.1 µM) in assay [3]; above 64 µg/mL in [4]; 8 µg/mL (≈ 10.5 µM) in assay [5]; 16 µg/mL (≈ 21.1 µM) in [6]. The MIC in assay [7] was 4 µg/mL (≈ 5.27 µM); in [8], 4 µg/mL (≈ 5.27 µM); in assay [9], at most 0.125 µg/mL; in assay [10] it was 8 µg/mL (≈ 10.5 µM).
`CC[C@H]1OC(=O)[C@H](C)C(=O)[C@H](C)[C@@H](O[C@@H]2O[C@H](C)C[C@H](N(C)C)[C@H]2O)[C@](C)(OC)C[C@@H](C)C(=O)[C@H](C)[C@H]2C(NC(=O)CCc3ccncc3)C(=O)O[C@@]21C` (stereo not given in full): the MIC in [1] was 2 µg/mL (≈ 2.63 µM); in assay [2] it was at most 0.125 µg/mL; in assay [3] it was 2 µg/mL (≈ 2.63 µM); in assay [4], above 64 µg/mL; in assay [5], 8 µg/mL (≈ 10.5 µM); in assay [6] it was 16 µg/mL (≈ 21.1 µM). In addition, the MIC is 4 µg/mL (≈ 5.26 µM) in assay [7], 8 µg/mL (≈ 10.5 µM) in assay [8], at most 0.125 µg/mL in [9] and 2 µg/mL (≈ 2.63 µM) in [10].
Regarding `CC[C@H]1OC(=O)[C@H](C)C(=O)[C@H](C)[C@@H](O[C@@H]2O[C@H](C)C[C@H](N(C)C)[C@H]2O)[C@](C)(OC)C[C@@H](C)C(=O)[C@H](C)[C@H]2C(NC(=O)CCc3cccnc3)C(=O)O[C@@]21C` (stereo not given in full), the MIC in [1] was 8 µg/mL (≈ 10.5 µM); in assay [2] it was at most 0.125 µg/mL; in [3], 4 µg/mL (≈ 5.26 µM); in assay [4], above 64 µg/mL; in assay [5], 4 µg/mL (≈ 5.26 µM); in [6], 4 µg/mL (≈ 5.26 µM). The MIC was 2 µg/mL (≈ 2.63 µM) in assay [7], 2 µg/mL (≈ 2.63 µM) in assay [8], at most 0.125 µg/mL in [9] and 2 µg/mL (≈ 2.63 µM) in assay [10].
With `CC[C@H]1OC(=O)[C@H](C)[C@@H](O[C@H]2C[C@@](C)(OC)[C@@H](O)[C@H](C)O2)[C@H](C)[C@@H](O[C@@H]2O[C@H](C)C[C@H](N(C)C)[C@H]2O)[C@](C)(O)C[C@@H](C)CN(C)[C@H](C)[C@@H](O)[C@]1(C)O` [AZITHROMYCIN], the MIC is 1 µg/mL (≈ 1.34 µM) in [1]; at most 0.125 µg/mL in assay [2]; above 64 µg/mL in assay [3]; above 64 µg/mL in assay [4]; above 64 µg/mL in assay [5]; above 64 µg/mL in assay [6]. Further, the MIC in [7] was 1 µg/mL (≈ 1.34 µM); in assay [8], 4 µg/mL (≈ 5.34 µM); in assay [9] it was at most 0.125 µg/mL; in assay [10], 1 µg/mL (≈ 1.34 µM).
As for `CC[C@H]1OC(=O)[C@H](C)C(=O)[C@H](C)[C@@H](O[C@@H]2O[C@H](C)C[C@H](N(C)C)[C@H]2O)[C@](C)(OC)C[C@@H](C)C(=O)[C@H](C)[C@H]2N(CCCCn3cnc(-c4cccnc4)c3)C(=O)O[C@]12C` [TELITHROMYCIN], the MIC in [1] is 2 µg/mL (≈ 2.46 µM); in assay [2] it was at most 0.06 µg/mL; in assay [3], 4 µg/mL (≈ 4.93 µM); in assay [4], above 64 µg/mL; in assay [5] it was 0.5 µg/mL (≈ 0.616 µM); in [6] it was at most 0.125 µg/mL. The MIC was at most 0.125 µg/mL in assay [7], 0.5 µg/mL (≈ 0.616 µM) in assay [8], at most 0.06 µg/mL in assay [9] and 0.25 µg/mL (≈ 0.308 µM) in assay [10].
